Experimental data pooled from the literature.
Compare with care: the assays were run in different laboratories.
Cell line: A-375
Read-out: cell growth or viability

| Structure (SMILES) | test | setting | IC50 [nM] |
| --- | --- | --- | --- |
| COc1cccc(Nc2nc(-c3ccncc3)nc3c2CNCC3)c1 | MTT |  | 37200 |
| C[C@H]1COCCN1c1nc(N2CCOC[C@@H]2C)c2ccc(-c3cccc(C(=O)NCCOCCOCCOCCONC(=O)c4ccc(F)c(F)c4Nc4ccc(I)cc4F)c3)nc2n1 | WST-1 | 72 h | 11600 |
| CC(=O)O[C@H]1C(=O)[C@@]2(C)[C@H]([C@H](OC(=O)c3ccccc3)[C@]3(O)C[C@H](OC(=O)[C@H](O)[C@@H](NC(=O)c4ccccc4)c4ccccc4)C(C)=C1C3(C)C)[C@]1(OC(C)=O)CO[C@@H]1C[C@@H]2O | MTS | 72 h | 3 |
| CN1CCc2c(c3ccccc3n2Cc2ccc(C(=O)NO)cc2)C1 | CCK-8 | 48 h | 14800 |
| CC(C)(C)c1cnc(CSc2cnc(NC(=O)C3CCN(C(=O)CCCCCCCN4Cc5cc6c(cc5C4)C(=O)N(C4CCC(=O)NC4=O)C6=O)CC3)s2)o1 (stereo not drawn) | MTT |  | 83.3 |
| CN1CCC(NC2CCc3[nH]c4c(C(N)=O)ccc(-c5ccccc5Cl)c4c3C2)CC1 (stereo not drawn) |  | 96 h | 26.8 |
| Fc1ccccc1Nc1nc(-c2ccncc2)nc2c1CNCC2 | MTT |  | > 100000 |
| COc1cccc2c1C(=O)c1c(O)c3c(c(O)c1C2=O)C[C@@](O)(C(=O)CO)C[C@@H]3O[C@H]1C[C@H](N)[C@H](O)[C@H](C)O1 |  | 96 h | 32.9 |
| COc1cc(C(=O)c2nc(-c3cccc4[nH]cnc34)c[nH]2)cc(OC)c1OC | MTS | 72 h | 19.7 |
| CNc1cccc(Nc2nc(-c3ccncc3)nc3c2CNCC3)c1 | MTT |  | 35200 |
| COc1cc(C(=O)c2nc(-c3cccc4[nH]ccc34)c[nH]2)cc2c1OC=CO2 | MTS | 72 h | 11.5 |
| COc1ccc(-c2ccc3c(N4CCOC[C@@H]4C)nc(N4CCOC[C@@H]4C)nc3n2)cc1COC(=O)CCOCCOCCOCCONC(=O)c1ccc(F)c(F)c1Nc1ccc(I)cc1F | WST-1 | 72 h | 204 |
